Active and inactive are the calls of the source. The calls are words filed in the database; no cut-off is given here.
What was measured:
[1] = target: 26S proteasome; assay: Inhibition of caspase-like activity of human 20S proteasome using Ac-nLPnLD-AMC as substrate; type: protein-complex assay
[2] = test system: HCT-116; assay: Inhibition of human HCT116 cell growth; type: functional, cell-based
[3] = target: 26S proteasome; assay: Inhibition of trypsin-like activity of human 20S proteasome using Ac-RLR-AMC as substrate; type: protein-complex assay
[4] = target: 26S proteasome; assay: Inhibition of chymotrypsin-like activity of human 20S proteasome using Suc-LLVY-AMC as substrate; type: protein-complex assay
[5] = Inhibition of caspase-like activity of proteasome (unknown origin); set-up: species or system Homo sapiens
[6] = test system: HCT-116; assay: Cell cycle arrest in human HCT116 cells assessed as accumulation at G1 phase at 100 nM after 24 hrs by propidium iodide staining based flow cytometry (reference value: 35.6%); type: functional
[7] = target: T1, Lysosomal protective protein (Homo sapiens, UniProt P10619); assay: Inhibition of recombinant cathepsin A (unknown origin) using Mca-Arg-Pro-Pro-Gly-Phe-Ser-Ala-Phe-Lys(Dnp)-OH as substrate incubated with enzyme for 5 mins prior to substrate challenge for 2 hrs by spectrofluorometer analysis
T1 sequence (P10619 whole entry): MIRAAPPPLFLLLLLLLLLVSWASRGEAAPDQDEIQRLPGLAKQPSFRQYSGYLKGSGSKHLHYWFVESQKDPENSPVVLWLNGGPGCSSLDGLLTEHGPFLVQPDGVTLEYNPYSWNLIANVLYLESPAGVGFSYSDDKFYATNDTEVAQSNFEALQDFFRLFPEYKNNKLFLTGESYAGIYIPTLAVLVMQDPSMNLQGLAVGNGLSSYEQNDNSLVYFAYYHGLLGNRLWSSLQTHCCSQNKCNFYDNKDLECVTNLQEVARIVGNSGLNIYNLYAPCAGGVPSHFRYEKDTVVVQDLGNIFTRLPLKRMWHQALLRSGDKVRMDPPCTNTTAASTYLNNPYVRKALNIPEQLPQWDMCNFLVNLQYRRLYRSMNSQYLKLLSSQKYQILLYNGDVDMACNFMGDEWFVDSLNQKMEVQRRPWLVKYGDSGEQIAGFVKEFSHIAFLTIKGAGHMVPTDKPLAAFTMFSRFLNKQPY

[8] = test system: HCT-116; assay: Cell cycle arrest in human HCT116 cells assessed as accumulation at G2/M phase at 100 nM after 24 hrs by propidium iodide staining based flow cytometry (reference value: 19.1%); type: functional
[9] = target: Cathepsin B (Homo sapiens, UniProt P07858); assay: Inhibition of recombinant cathepsin B (unknown origin) using Z-Leu-Arg-AMC as substrate by spectrofluorometer analysis
[10] = target: T2, Cathepsin G (Homo sapiens, UniProt P08311); assay: Inhibition of recombinant cathepsin G (unknown origin) using Suc-Ala-Ala-Pro-Phe-AMC as substrate by spectrofluorometer analysis
T2 sequence (P08311 whole entry): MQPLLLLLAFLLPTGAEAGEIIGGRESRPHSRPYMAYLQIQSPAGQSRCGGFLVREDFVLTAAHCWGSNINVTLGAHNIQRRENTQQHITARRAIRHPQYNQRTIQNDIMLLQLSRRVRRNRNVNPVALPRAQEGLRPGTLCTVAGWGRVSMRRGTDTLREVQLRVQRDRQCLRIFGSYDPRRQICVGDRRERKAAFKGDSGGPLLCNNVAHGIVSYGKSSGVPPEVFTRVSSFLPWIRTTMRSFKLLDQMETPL

[11] = test system: HCT-116; assay: Cell cycle arrest in human HCT116 cells assessed as accumulation at S phase at 100 nM after 24 hrs by propidium iodide staining based flow cytometry (reference value: 45.3%); type: functional
[12] = test system: HCT-116; assay: Induction of apoptosis in human HCT116 cells assessed as increase in p53 expression by immunoblot analysis; type: functional, cell-based
Outline: (§1)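 HCT116 cells were treated with compound or DMSO vehicle. Lysates were immunoblotted for p53 accumulation and for cleaved PARP as the apoptosis marker.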

[13] = target: T3, Proteasome subunit beta type-8 (Homo sapiens, UniProt P28062); assay: Inhibition of beta5i subunit of immunoproteasome (unknown origin) by active-site ELISA
T3 sequence (P28062 whole entry): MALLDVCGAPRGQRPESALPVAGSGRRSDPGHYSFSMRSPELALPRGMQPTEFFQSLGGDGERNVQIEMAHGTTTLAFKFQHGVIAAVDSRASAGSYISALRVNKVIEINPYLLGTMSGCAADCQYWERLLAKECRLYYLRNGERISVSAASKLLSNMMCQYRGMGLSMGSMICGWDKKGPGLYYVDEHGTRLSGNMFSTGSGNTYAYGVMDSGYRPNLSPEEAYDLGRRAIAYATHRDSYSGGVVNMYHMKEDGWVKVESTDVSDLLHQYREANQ

[14] = target: T4, Proteasome Macropain subunit MB1 (Homo sapiens, UniProt P28074); assay: Inhibition of beta5 subunit of constitutive proteasome (unknown origin) by active-site ELISA
T4 sequence (P28074 whole entry): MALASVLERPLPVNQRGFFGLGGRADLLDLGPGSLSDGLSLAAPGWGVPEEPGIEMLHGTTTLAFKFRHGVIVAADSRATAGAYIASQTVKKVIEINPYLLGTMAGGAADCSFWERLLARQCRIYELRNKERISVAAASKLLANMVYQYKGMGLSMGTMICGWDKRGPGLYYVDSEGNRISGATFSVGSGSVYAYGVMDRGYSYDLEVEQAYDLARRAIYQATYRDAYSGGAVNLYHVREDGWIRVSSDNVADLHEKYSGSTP

[15] = test system: HCT-116; assay: Induction of apoptosis in human HCT116 cells assessed as increase in PARP cleavage by immunoblot analysis; type: functional, cell-based; outline: as §1
[16] = target: T5, Proteasome Macropain subunit MB1 (Homo sapiens) (UniProt P28074); assay: Binding affinity to beta5 subunit of 20S proteasome (unknown origin) assessed as dissociation half-life
T5 sequence (whole entry): T4 sequence (P28074 whole entry)
Outline: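 Human 20S proteasome was preincubated with inhibitor. Chymotrypsin-like activity was then measured before and after removal of free inhibitor by dialysis (wash-out), with reference reversible and irreversible inhibitors run alongside.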

IC50 [1] [nM]	IC50 [2] [nM]	IC50 [3] [nM]	IC50 [4] [nM]	Structure (SMILES)	further results
140	45.4	1100	3.9	CC(=O)N[C@@H](CC(=O)NCC(COCc1ccccc1)COCc1ccccc1)C(=O)N[C@@H](CC(C)C)B1O[C@@H]2C[C@@H]3C[C@@H](C3(C)C)[C@]2(C)O1	
130	60	2700	7.8	CC(C)C[C@H](NC(=O)[C@H](CC(=O)NCCC(COCc1ccccc1)COCc1ccccc1)NC(=O)c1ccccc1)B1O[C@@H]2C[C@@H]3C[C@@H](C3(C)C)[C@]2(C)O1	
	1820		5.7	CC[C@H](C)[C@@H]1C(=O)O[C@H]1C(=O)N[C@H]1C[C@@H]1C[C@@H](CCc1ccccc1)NC(=O)[C@H](C)NC(=O)OCc1ccccc1	
				CC(C)C[C@H](NC(=O)[C@@H](NC(=O)c1cccc(-c2ccccc2)n1)[C@@H](C)O)B(O)O [DELANZOMIB]	IC50 [5]: 70 nM
	5			CC(C)C[C@H](NC(=O)[C@H](Cc1ccccc1)NC(=O)c1cnccn1)B(O)O [BORTEZOMIB]	Activity [6]: 3%; IC50 [7]: 9200 nM; Activity [8]: 76%; IC50 [9]: > 30000 nM; IC50 [10]: 3100 nM; Activity [11]: 21%
76	110	2500	5.7	CC(=O)N[C@@H](CCC(=O)NCCC(COCc1ccccc1)COCc1ccccc1)C(=O)N[C@@H](CC(C)C)B1O[C@@H]2C[C@@H]3C[C@@H](C3(C)C)[C@]2(C)O1	
1000	260	> 10000	7.5	CC(C)C[C@H](NC(=O)[C@H](CC(=O)NCCC(COCc1ccccc1)COCc1ccccc1)NC(=O)c1cccc(-c2ccccc2)n1)B1O[C@@H]2C[C@@H]3C[C@@H](C3(C)C)[C@]2(C)O1	
250	140	> 10000	5.9	CC(C)C[C@H](NC(=O)[C@H](CC(=O)NCCC(COCc1ccccc1)COCc1ccccc1)NC(=O)c1cc(Cl)ccc1Cl)B1O[C@@H]2C[C@@H]3C[C@@H](C3(C)C)[C@]2(C)O1	
75	63.6	2400	5.1	CC(=O)N[C@@H](CCC(=O)NCC(COCc1ccccc1)COCc1ccccc1)C(=O)N[C@@H](CC(C)C)B1O[C@@H]2C[C@@H]3C[C@@H](C3(C)C)[C@]2(C)O1	
150	31.8	2700	2.7	CC(=O)N[C@@H](CC(=O)NCCC(COCc1ccccc1)COCc1ccccc1)C(=O)N[C@@H](CC(C)C)B1O[C@@H]2C[C@@H]3C[C@@H](C3(C)C)[C@]2(C)O1	Activity [6]: 3.2%; Activity [12]: Active; IC50 [13]: 31 nM; IC50 [7]: > 30000 nM; IC50 [14]: 140 nM; Activity [15]: Active; Activity [8]: 71.7%; IC50 [9]: > 30000 nM; IC50 [10]: > 30000 nM; Activity [11]: 25.1%
170	130	2170	4.8	CC(=O)N[C@@H](CC(=O)NCCCCOCc1ccccc1)C(=O)N[C@@H](CC(C)C)B1O[C@@H]2C[C@@H]3C[C@@H](C3(C)C)[C@]2(C)O1	Activity [6]: 22.9%; Activity [12]: Active; IC50 [13]: 59 nM; IC50 [7]: > 30000 nM; IC50 [14]: 280 nM; Activity [15]: Active; Activity [8]: 50.5%; IC50 [9]: > 30000 nM; IC50 [10]: > 30000 nM; Activity [11]: 26.6%
				CC(C)C[C@H](NC(=O)CNC(=O)c1cc(Cl)ccc1Cl)B1OC(=O)CC(CC(=O)O)(C(=O)O)O1 (stereo partly drawn)	T1/2 [16]: 18 min
500	2500	> 10000	54	CNC(=O)C[C@H](NC(C)=O)C(=O)N[C@@H](CC(C)C)B1O[C@@H]2C[C@@H]3C[C@@H](C3(C)C)[C@]2(C)O1	
				CC(C)C[C@H](NC(=O)[C@H](CCc1ccccc1)NC(=O)CN1CCOCC1)C(=O)N[C@@H](Cc1ccccc1)C(=O)N[C@@H](CC(C)C)C(=O)[C@@]1(C)CO1 [CARFILZOMIB]	IC50 [7]: > 30000 nM; IC50 [9]: 11000 nM; IC50 [10]: > 30000 nM
	79.6		7.7	CC(=O)N[C@@H](CC(=O)NCC(COCc1ccccc1)COCc1ccccc1)C(=O)N[C@@H](CC(C)C)B(O)O	
210	45	3300	7.1	CC(C)C[C@H](NC(=O)[C@H](CC(=O)NCCC(COCc1ccccc1)COCc1ccccc1)NC(=O)c1cnccn1)B1O[C@@H]2C[C@@H]3C[C@@H](C3(C)C)[C@]2(C)O1	
	> 10000		29	CC[C@H](C)[C@@H]1C(=O)O[C@H]1C(=O)NCCC(COCc1ccccc1)COCc1ccccc1	
120	43	2700	4.1	CC(=O)N[C@@H](CC(=O)NCCCC(COCc1ccccc1)COCc1ccccc1)C(=O)N[C@@H](CC(C)C)B1O[C@@H]2C[C@@H]3C[C@@H](C3(C)C)[C@]2(C)O1	
				CC(=O)N[C@@H](CSC(=O)[C@]1([C@@H](O)C(C)C)NC(=O)[C@H](C)[C@@H]1O)C(=O)O [LACTACYSTIN]	IC50 [13]: > 3000 nM
46	67.2	3000	4.1	CC(=O)N[C@@H](CCC(=O)NCCCC(COCc1ccccc1)COCc1ccccc1)C(=O)N[C@@H](CC(C)C)B1O[C@@H]2C[C@@H]3C[C@@H](C3(C)C)[C@]2(C)O1	

Structure (SMILES)	IC50 [1] [nM]	IC50 [2] [nM]	IC50 [3] [nM]	IC50 [4] [nM]	further results
CC[C@H](C)[C@@H]1C(=O)O[C@H]1C(=O)N[C@H]1C[C@H]1C[C@H](NC(=O)[C@H](C)N)C(=O)O [BELACTOSIN A]				1400	
